Measured values reported in ChEMBL document CHEMBL1151765, “Rational design of substituted diarylureas: a scaffold for binding to G-quadruplex motifs” (J Med Chem, 2008).
Activity calls are given as the source filed them. No cut-off for these calls is given here.

Legend:
[1] = Binding affinity to biotin-labeled d[CGA2T2CGTCTC2GA2T2CG] sequence of duplex DNA by surface plasmon resonance analysis
Method in brief: (§1)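 Streptavidin chip with 5′-biotinylated DNA immobilized to 350-400 RU; blank reference flow cell. Run in 10mM HEPES, 100mM KCl, 3mM EDTA, P20 surfactant, pH 7.3, 25°C. Ligand 1nM to 10µM (from 20mM DMSO stock) injected at 50µl/min for 5–10 min to steady state, then 10 min buffer dissociation; glycine pH 2.0 regeneration between cycles.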

[2] = Binding affinity to biotin-labeled d[(CG3)2CGCGAG3AG4] sequence of c-kit2 G-quadruplex DNA by surface plasmon resonance analysis; method in brief: as §1
[3] = target: T1, Telomerase reverse transcriptase (Homo sapiens, UniProt O14746); assay: Inhibition of telomerase at 50 uM by TRAP-LIG assay relative to control
Homo sapiens = species on record: Homo sapiens; assay: Binding affinity to biotin-labeled human telomeric d[AG3(T2AG3)3] sequence by surface plasmon resonance analysis; method in brief: as §1
[4] = target: T1, Telomerase reverse transcriptase; assay: Inhibition of telomerase by TRAP-LIG assay
[5] = Selectivity ratio of equilibrium binding constant K for d[(CG3)2CGCGAG3AG4] sequence of c-kit2 G-quadruplex DNA to equilibrium binding constant K for d[CGA2T2CGTCTC2GA2T2CG] sequence of duplex DNA
MCF7 [6] = assay: Cytotoxicity against human MCF7 cells assessed as population doubling at 3.50 uM after 1 week […] relative to control; assay type: functional
Method in brief: (§2)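 MCF7 cells (1×10^5) treated with sub-cytotoxic ligand concentrations for 1 week, biweekly dosing. Cells counted by haemocytometer; population doublings n = (log Pn – log P0)/log2. Values normalized to vehicle control (100%) ± sd, two independent concentrations per ligand.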

[7] = Selectivity ratio of equilibrium binding constant K for d[(AG3TG4)2A] sequence of c-myc G-quadruplex DNA to equilibrium binding constant K for d[CGA2T2CGTCTC2GA2T2CG] sequence of duplex DNA
MCF7 [8] = assay: Cytotoxicity against human MCF7 cells assessed as population doubling at 7 uM after 1 week […] relative to control; assay type: functional; method in brief: as §2
[9] = Cytotoxicity against human WI38 cells after 96 hrs by SRB assay; assay type: cell-based; details: WI-38, 96 h
A549 [10] = assay: Selectivity ratio of IC50 for human A549 cells to IC50 for human WI38 cells
MCF7 [11] = assay: Cytotoxicity against human MCF7 cells assessed as cell senescence at 3.5 uM after 1 week by beta-galactosidase assay; assay type: functional
[12] = Stabilization of d[G3(T2AG3)3] sequence of F21T telomeric G-quadruplex DNA assessed as change in melting temperature at 1 uM by FRET assay relative to BRACO-19 in presence of calf thymus DNA
Method in brief: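 F21T FRET melting with ligand at 1µM in the presence of calf thymus DNA competitor at increasing bp concentrations. Retained stabilization, from three experiments, normalized to the ligand's ΔTm with no competitor (100%) ± normalized sd.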

[13] = Selectivity ratio of equilibrium binding constant K for d[(AG3)2CGCTG3AG2AG3] sequence of c-kit1 G-quadruplex DNA to equilibrium binding constant K for d[CGA2T2CGTCTC2GA2T2CG] sequence of duplex DNA
[14] = Stabilization of d[G3(T2AG3)3] sequence of F21T telomeric G-quadruplex DNA assessed as change in melting temperature at 1 uM by FRET assay
Method in brief: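 Dual-labelled oligo (5′-FAM, 3′-TAMRA) at 400nM in FRET buffer (60mM KCl, K cacodylate, pH 7.4), heated to 85 °C for 10 min, cooled to room temperature. Ligand added from DMSO dilution. Excitation 450–495nm, emission 515–545nm, read every 0.5 °C from 30–100 °C. ΔTm from four experiments: averaged ligand Tm minus averaged buffer-control Tm, ± maximum sd.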

MCF7 [15] = assay: Cytotoxicity against human MCF7 cells after 96 hrs by SRB assay; assay type: functional, cell-based; details: MCF7, 96 h
[16] = Stabilization of d[AGAG3AG2GCGCTG3AG2AG3GCT] sequence of c-kit1 G-quadruplex DNA assessed as change in melting temperature at 1 uM by FRET assay
Method in brief: (§3)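 Dual-labelled FAM/TAMRA oligos at 400nM in 60mM KCl potassium cacodylate buffer, pH 7.4, heated to 85 °C for 10 min, then cooled. Ligand added to 1µM; buffer alone as negative control. Excitation 450–495nm, emission read at 515–545nm every 0.5 °C from 30–100 °C. ΔTm is ligand Tm minus control Tm, from four experiments ± maximum sd; c-kit1 curves fitted to sigmoids.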

A549 [17] = assay: Cytotoxicity against human A549 cells after 96 hrs by SRB assay; assay type: functional, cell-based; details: A549, 96 h
[18] = Binding affinity to biotin-labeled d[(AG3)2CGCTG3AG2AG3] sequence of c-kit1 G-quadruplex DNA by surface plasmon resonance analysis; method in brief: as §1
[19] = Selectivity ratio of equilibrium binding constant K for human telomeric d[AG3(T2AG3)3] sequence to equilibrium binding constant K for d[CGA2T2CGTCTC2GA2T2CG] sequence of duplex DNA
[20] = Binding affinity to biotin-labeled d[(AG3TG4)2A] sequence of c-myc G-quadruplex DNA by surface plasmon resonance analysis; method in brief: as §1
[21] = Stabilization of d[C3G3CG3CGCGAG3AG4AG2] sequence of c-kit2 G-quadruplex DNA assessed as change in melting temperature at 1 uM by FRET assay; method in brief: as §3
MCF7 [22] = assay: Cytotoxicity against human MCF7 cells assessed as population doubling at 1 uM after 1 week […] relative to control; assay type: functional; method in brief: as §2
MCF7 [23] = assay: Selectivity ratio of IC50 for human MCF7 cells to IC50 for human WI38 cells
MCF7 [24] = assay: Cytotoxicity against human MCF7 cells assessed as population doubling at 2 uM after 1 week […] relative to control; assay type: functional; method in brief: as §2
MCF7 [25] = assay: Cytotoxicity against human MCF7 cells assessed as cell senescence at 2 uM after 1 week by beta-galactosidase assay; assay type: functional
MCF7 [26] = assay: Cytotoxicity against human MCF7 cells assessed as cell senescence at 1 uM after 1 week by beta-galactosidase assay; assay type: functional
[27] = Stabilization of d[(TA)2GC(TA)2T6(TA)2]GC(TA)2 sequence of duplex DNA assessed as change in melting temperature at 1 uM by FRET assay; method in brief: as §3
MCF7 [28] = assay: Cytotoxicity against human MCF7 cells assessed as population doubling at 2.25 uM after 1 week […] relative to control; assay type: functional; method in brief: as §2
MCF7 [29] = assay: Cytotoxicity against human MCF7 cells assessed as population doubling at 1.75 uM after 1 week […] relative to control; assay type: functional; method in brief: as §2
MCF7 [30] = assay: Cytotoxicity against human MCF7 cells assessed as cell senescence at 2.25 uM after 1 week by beta-galactosidase assay; assay type: functional
MCF7 [31] = assay: Cytotoxicity against human MCF7 cells assessed as cell senescence at 1.75 uM after 1 week by beta-galactosidase assay; assay type: functional

T1 sequence (O14746 whole entry): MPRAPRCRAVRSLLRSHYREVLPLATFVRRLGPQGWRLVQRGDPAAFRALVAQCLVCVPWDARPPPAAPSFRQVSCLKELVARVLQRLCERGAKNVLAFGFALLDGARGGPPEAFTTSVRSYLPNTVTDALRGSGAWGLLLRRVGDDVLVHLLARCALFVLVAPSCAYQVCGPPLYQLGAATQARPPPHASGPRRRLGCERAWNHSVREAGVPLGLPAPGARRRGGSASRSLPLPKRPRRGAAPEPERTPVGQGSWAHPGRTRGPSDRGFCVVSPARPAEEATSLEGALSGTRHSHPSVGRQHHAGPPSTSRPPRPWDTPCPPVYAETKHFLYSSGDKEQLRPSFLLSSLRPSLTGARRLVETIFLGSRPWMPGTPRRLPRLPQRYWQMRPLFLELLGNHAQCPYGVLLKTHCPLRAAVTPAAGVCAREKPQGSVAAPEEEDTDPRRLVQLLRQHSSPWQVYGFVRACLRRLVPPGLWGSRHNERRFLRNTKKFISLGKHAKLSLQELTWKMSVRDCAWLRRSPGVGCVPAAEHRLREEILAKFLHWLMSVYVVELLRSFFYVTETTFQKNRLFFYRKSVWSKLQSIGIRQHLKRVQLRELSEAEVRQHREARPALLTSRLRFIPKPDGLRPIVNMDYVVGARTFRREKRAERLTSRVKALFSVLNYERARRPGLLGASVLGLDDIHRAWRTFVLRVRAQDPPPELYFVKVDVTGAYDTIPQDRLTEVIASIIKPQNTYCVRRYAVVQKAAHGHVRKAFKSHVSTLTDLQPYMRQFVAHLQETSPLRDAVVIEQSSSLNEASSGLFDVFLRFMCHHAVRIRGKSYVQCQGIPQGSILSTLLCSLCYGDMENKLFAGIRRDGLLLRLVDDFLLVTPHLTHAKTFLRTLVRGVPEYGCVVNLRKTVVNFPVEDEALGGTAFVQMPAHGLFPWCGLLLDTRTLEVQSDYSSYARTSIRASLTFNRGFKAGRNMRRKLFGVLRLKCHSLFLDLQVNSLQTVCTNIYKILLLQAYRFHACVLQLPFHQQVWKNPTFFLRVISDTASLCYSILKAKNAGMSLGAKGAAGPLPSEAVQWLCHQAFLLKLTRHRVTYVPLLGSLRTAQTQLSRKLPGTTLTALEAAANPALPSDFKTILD

Structure (SMILES) | KA [1] | KA [2] | inhibition [3] | KA (Homo sapiens) | EC50 [4] | Selectivity ratio [5] | Selectivity ratio [7] | IC50 [9] | Ratio IC50 (A549 [10]) | Activity [12] | Selectivity ratio [13] | change in melting temperature (ΔTm) [14] | IC50 (MCF7 [15]) | change in melting temperature (ΔTm) [16] | IC50 (A549 [17]) | KA [18] | Selectivity ratio [19] | KA [20] | change in melting temperature (ΔTm) [21] | Activity (MCF7 [22]) | further results
O=C(CCCN1CCCC1)Nc1ccc(NC(=O)c2cccc(NC(=O)Nc3cccc(C(=O)Nc4ccc(NC(=O)CCCN5CCCC5)cc4)c3)c2)cc1 | < 1 ×10³ /M | 3.1 ×10⁶ /M | 36% | 0.4 ×10⁶ /M | > 50 µM | > 400 | > 400 | > 50 µM | 1 | Active | > 400 | 12 °C | 11.1 µM | 10.1 °C | > 50 µM | 0.4 ×10⁶ /M | > 400 | 0.9 ×10⁶ /M | 17.1 °C |  | Activity (MCF7 [6]): 96%; Activity (MCF7 [8]): 81.5%; Activity (MCF7 [11]): 1.6%
O=C(CCN1CCCC1)Nc1cccc(NC(=O)c2ccc(NC(=O)Nc3ccc(C(=O)Nc4cccc(NC(=O)CCN5CCCC5)c4)cc3)cc2)c1 |  |  |  |  |  |  |  | > 50 µM | 11.6 |  |  | 5.1 °C | 3.2 µM | 0.5 °C | 4.3 µM |  |  |  | 7.5 °C | 82.9% | Ratio IC50 (MCF7 [23]): 15.6; Activity (MCF7 [24]): 44%; Activity (MCF7 [25]): 4.1%; Activity (MCF7 [26]): 3%; change in melting temperature (ΔTm) [27]: 4.9 °C
O=C(CCN1CCCC1)Nc1ccc(NC(=O)c2cccc(NC(=O)Nc3cccc(C(=O)Nc4ccc(NC(=O)CCN5CCCC5)cc4)c3)c2)cc1 | < 1 ×10³ /M | 5 ×10⁶ /M | 6% | 1.1 ×10⁶ /M | > 50 µM | > 400 | > 400 | 7.5 µM |  | Active | > 400 | 13.5 °C | 2.6 µM | 10.2 °C | 5.3 µM | 1.4 ×10⁶ /M | > 400 | 2.1 ×10⁶ /M | 18.7 °C | 110.4% | Activity (MCF7 [28]): 66.5%; Activity (MCF7 [29]): 109.6%; Activity (MCF7 [30]): 2.4%; Activity (MCF7 [31]): 3.1%; change in melting temperature (ΔTm) [27]: 0.4 °C
